Reference: paper PMC9037807 (RSC Advances, 2021)

Assays:
ovine COX-2 = target: T1, ovine COX-2 (Ovis aries, UniProt P79208); assay: In vitro cyclooxygenase; type: biochemical; details: for Selectivity index (SI): COX-1 IC50/COX-2 IC50
T1 sequence (P79208 17-603): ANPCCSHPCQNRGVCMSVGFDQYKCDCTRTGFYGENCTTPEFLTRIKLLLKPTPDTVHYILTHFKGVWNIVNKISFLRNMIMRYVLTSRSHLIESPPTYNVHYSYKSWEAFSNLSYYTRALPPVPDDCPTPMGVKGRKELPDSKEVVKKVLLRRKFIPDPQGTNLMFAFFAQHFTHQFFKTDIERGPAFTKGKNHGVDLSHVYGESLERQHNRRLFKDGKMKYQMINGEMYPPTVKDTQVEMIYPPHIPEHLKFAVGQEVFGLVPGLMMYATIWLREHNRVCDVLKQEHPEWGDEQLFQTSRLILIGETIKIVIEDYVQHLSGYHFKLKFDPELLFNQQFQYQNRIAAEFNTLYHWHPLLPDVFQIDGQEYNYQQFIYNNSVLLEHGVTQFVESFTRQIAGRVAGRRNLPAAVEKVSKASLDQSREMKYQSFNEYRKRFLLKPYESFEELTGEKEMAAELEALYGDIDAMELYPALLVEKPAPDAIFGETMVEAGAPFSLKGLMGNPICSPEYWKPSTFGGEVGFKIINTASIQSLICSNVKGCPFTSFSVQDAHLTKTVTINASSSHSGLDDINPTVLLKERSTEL

ovine COX-1 = target: T2, ovine COX-1 (Ovis aries, UniProt P05979); assay: In vitro cyclooxygenase; type: biochemical
T2 sequence (P05979 25-600): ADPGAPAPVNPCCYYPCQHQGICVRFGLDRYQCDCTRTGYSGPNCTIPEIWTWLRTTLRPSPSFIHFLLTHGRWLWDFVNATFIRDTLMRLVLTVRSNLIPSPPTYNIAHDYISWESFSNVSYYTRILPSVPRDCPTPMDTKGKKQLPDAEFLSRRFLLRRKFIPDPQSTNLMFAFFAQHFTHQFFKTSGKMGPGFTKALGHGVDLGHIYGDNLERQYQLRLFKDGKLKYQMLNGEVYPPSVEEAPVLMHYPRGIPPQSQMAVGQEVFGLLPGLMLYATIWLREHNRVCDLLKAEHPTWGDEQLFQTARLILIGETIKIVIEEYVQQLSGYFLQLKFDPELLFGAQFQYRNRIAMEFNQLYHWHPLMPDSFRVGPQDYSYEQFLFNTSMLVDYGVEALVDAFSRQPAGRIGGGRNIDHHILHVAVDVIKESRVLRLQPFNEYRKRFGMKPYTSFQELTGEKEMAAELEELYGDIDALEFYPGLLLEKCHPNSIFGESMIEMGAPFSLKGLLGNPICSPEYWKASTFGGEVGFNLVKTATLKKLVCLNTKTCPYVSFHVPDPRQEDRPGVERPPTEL

[1] = tested on: carrageenan-induced rat paw edema; assay: Carrageenan-induced rat paw edema model; type: in vivo; details: 10 mg kg−1 po, n = 4; for Edema inhibition %, 1 h / Edema thickness ± SEM, 1 h: 1 h after carrageenan injection; for Edema inhibition %, 3 h / Edema thickness ± SEM, 3 h: 3 h after carrageenan injection; for Edema inhibition %, 6 h / Edema thickness ± SEM, 6 h: 6 h after carrageenan injection
In short: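 Rats were dosed orally with test compound (10 mg kg−1) in 5% aqueous DMSO (v/v). […] Thirty minutes after dosing, 0.02 ml of 1% carrageenan was injected sub-plantar. Paw thickness was measured 1, 3 and 6 h after injection, and edema inhibition % was calculated from paw thickness.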

rat stomach = assay: Ulcerogenic liability; type: in vivo; details: rats sacrificed 4 h after drug administration
rat's stomach = assay: Histo-pathological study of glandular and non-glandular stomach; type: in vivo; details: text description

Structure (SMILES) | IC50 (ovine COX-2) [nM] | Selectivity index (SI) (ovine COX-2) | IC50 (ovine COX-1) [µM] | Edema inhibition %, 1 h [1] [%] | Edema thickness ± SEM, 1 h [1] [mm] | Edema inhibition %, 3 h [1] [%] | Edema thickness ± SEM, 3 h [1] [mm] | Edema inhibition %, 6 h [1] [%] | Edema thickness ± SEM, 6 h [1] [mm] | Ulcer index, mean (rat stomach) [mm] | Severity of histopathological lesions of the stomach (in words) (rat's stomach)
CS(=O)(=O)c1ccc(-c2nc3ccccc3n2CC(=O)N/N=C/c2ccccc2)cc1 [11a, (E)-N′-Benzylidene-2-(2-(4-(methylsulfonyl)phenyl)-1H-benzo[d]imidazol-1-yl) acetohydrazide] | 190 | 52 | 9.87 | 60 | 1.048 ± 0.027 | 64 | 0.812 ± 0.037 | 69 | 0.578 ± 0.049 | – | –
COc1ccc(/C=N/NC(=O)Cn2c(-c3ccc(S(C)(=O)=O)cc3)nc3ccccc32)cc1 [11c, (E)-N′-(4-Methoxybenzylidene)-2-(2-(4-(methylsulfonyl)phenyl)-1H-benzo[d]imidazol-1-yl) acetohydrazide] | 110 | 103 | 11.3 | 81 | 0.487 ± 0.019 | 92 | 0.181 ± 0.013 | 93 | 0.130 ± 0.010 | – | –
CS(=O)(=O)c1ccc(-c2nc3ccccc3n2CC(=O)N/N=C/c2ccc(F)cc2)cc1 [11d, (E)-N′-(4-Fluorobenzylidene)-2-(2-(4-(methylsulfonyl)phenyl)-1H-benzo[d]imidazol-1-yl) acetohydrazide] | 120 | 85 | 10.2 | – | – | 81 | 0.427 ± 0.017 | 90 | 0.183 ± 0.014 | – | –
CS(=O)(=O)c1ccc(-c2nc3cc(Cl)ccc3n2CC(=O)N/N=C/c2ccc(Cl)cc2)cc1 [11f, (E)-N′-(4-Chlorobenzylidene)-2-(5-chloro-2-(4-(methylsulfonyl)phenyl)-1H-benzo[d]imidazol-1-yl) acetohydrazide] | 130 | 79 | 10.2 | 78 | 0.577 ± 0.020 | 80 | 0.449 ± 0.008 | 90 | 0.191 ± 0.011 | – | –
COc1ccc(/C=N/NC(=O)Cn2c(-c3ccc(S(C)(=O)=O)cc3)nc3cc(Cl)ccc32)cc1 [11g, (E)-N′-(4-Methoxybenzylidene)-2-(5-chloro-2-(4-(methylsulfonyl)phenyl)-1H-benzo[d]imidazol-1-yl) acetohydrazide] | 130 | 67 | 8.74 | 61 | 1.017 ± 0.007 | 65 | 0.785 ± 0.018 | 78 | 0.410 ± 0.018 | – | –
CS(=O)(=O)c1ccc(-c2nc3cc(Cl)ccc3n2CC(=O)N/N=C/c2ccc(F)cc2)cc1 [11h, (E)-N′-(4-Fluorobenzylidene)-2-(5-chloro-2-(4-(methylsulfonyl)phenyl)-1H-benzo[d]imidazol-1-yl) acetohydrazide] | 220 | 36 | 7.98 | 50 | 1.30 ± 0.079 | 52 | 1.063 ± 0.020 | 60 | 0.754 ± 0.026 | – | –
Cc1ccc2c(c1)nc(-c1ccc(S(C)(=O)=O)cc1)n2CC(=O)N/N=C/c1ccc(Cl)cc1 [11j, (E)-N′-(4-Chlorobenzylidene)-2-(5-methyl-2-(4-(methylsulfonyl)phenyl)-1H-benzo[d]imidazol-1-yl) acetohydrazide] | 110 | 102 | 11.2 | 81 | 0.505 ± 0.022 | 91 | 0.194 ± 0.018 | 93 | 0.129 ± 0.008 | – | –
Cc1ccc2c(c1)nc(-c1ccc(S(C)(=O)=O)cc1)n2CC(=O)N/N=C/c1ccc(F)cc1 [11l, (E)-N′-(4-Fluorobenzylidene)-2-(5-methyl-2-(4-(methylsulfonyl)phenyl)-1H-benzo[d]imidazol-1-yl) acetohydrazide] | 340 | 23 | 7.96 | 47 | 1.378 ± 0.009 | 51 | 1.102 ± 0.086 | 55 | 0.860 ± 0.010 | – | –
C/C(=N\NC(=O)Cn1c(-c2ccc(S(C)(=O)=O)cc2)nc2ccccc21)c1ccccc1 [12a, (E)-2-(2-(4-(Methylsulfonyl)phenyl)-1H-benzo[d]imidazol-1-yl)-N′-(1-phenylethylidene) acetohydrazide] | 280 | 32 | 8.97 | 50 | 1.308 ± 0.101 | 54 | 1.017 ± 0.024 | 60 | 0.766 ± 0.006 | – | –
C/C(=N\NC(=O)Cn1c(-c2ccc(S(C)(=O)=O)cc2)nc2ccccc21)c1ccc(Cl)cc1 [12b, (E)-N′-(1-(4-Chlorophenyl)ethylidene)-2-(2-(4-(methylsulfonyl)phenyl)-1H-benzo[d]imidazol-1-yl) acetohydrazide] | 100 | 125 | 12.5 | 80 | 0.522 ± 0.009 | 89 | 0.240 ± 0.014 | 95 | 0.104 ± 0.005 | – | –
C/C(=N\NC(=O)Cn1c(-c2ccc(S(C)(=O)=O)cc2)nc2cc(C)ccc21)c1ccc(Cl)cc1 [12f, (E)-N′-(1-(4-Chlorophenyl)ethylidene)-2-(5-methyl-2-(4-(methylsulfonyl)phenyl)-1H-benzo[d]imidazol-1-yl) acetohydrazide] | 190 | 57 | 10.9 | 60 | 1.038 ± 0.014 | 64 | 0.801 ± 0.013 | 70 | 0.563 ± 0.012 | – | –
Cc1ccc(-c2cc(C(F)(F)F)nn2-c2ccc(S(N)(=O)=O)cc2)cc1 [Celecoxib, celecoxib, reference compound] | – | – | – | 74 | 0.690 ± 0.017 | 94 | 0.142 ± 0.009 | 96 | 0.070 ± 0.005 | 3.5 | mild lesions
COc1ccc2c(c1)c(CC(=O)O)c(C)n2C(=O)c1ccc(Cl)cc1 [Indomethacin, indomethacin, reference compound] | – | – | – | – | – | 96 | 0.083 ± 0.005 | 97 | 0.051 ± 0.004 | 13 | severe lesions
